Laboratory results taken from ChEMBL document CHEMBL1148324 (J Med Chem, 2004).

How the values were obtained:
[1] = Selectivity expressed as the ratio of pEC50 (SLPD) and pEC50 (FSLPD); assay type: functional
[2] = molecular target: T1, Sulfonylurea receptors; K-ATP channels (Homo sapiens, UniProt O60706+Q09428+Q14654+Q15842); assay: Evaluated for K-ATP activity as in vitro bladder relaxation in spontaneous Landrace pig detrusor strips (SLPD); assay type: functional, Sus scrofa; conditions: target entry is the homologue from another species
Summary of the method: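 Bladder strips taken near the trigonal region of Landrace pig bladder, contracting spontaneously (myogenic, no cholinergic component). Test agents added at increasing concentrations; the read-out is the reduction in area under the contraction curve.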

[3] = molecular target: T1, Sulfonylurea receptors; K-ATP channels; assay: Evaluated for K-ATP activity as stable twitch response through field-stimulated landrace pig detrusor assay (FSLPD); assay type: functional, Sus scrofa; conditions: target entry is the homologue from another species
[4] = molecular target: T1, Sulfonylurea receptors; K-ATP channels; assay: Evaluated for K-ATP activity in terms of change in membrane potential through guinea pig bladder assay; assay type: functional, Cavia porcellus; conditions: target entry is the homologue from another species
[5] = molecular target: T1, Sulfonylurea receptors; K-ATP channels; assay: Evaluated for K-ATP activity in terms of stable twitch response through field-stimulated landrace pig detrusor assay; assay type: functional, Sus scrofa; conditions: target entry is the homologue from another species

| EC50 [4] [nM] | EC50 [5] [nM] | SMILES | other results |
| --- | --- | --- | --- |
| 43.7 |  | O=C1CCCC2=C1[C@@H](c1ccc(F)c(Br)c1)C1=C(CCS1(=O)=O)N2 | Selectivity [1]: 5.5; EC50 [2]: 12.6 nM; EC50 [3]: 69.2 nM |
| 2570 |  | CSc1cc([C@H]2C3=C(CCCC3=O)NC3=C2S(=O)(=O)CC3)ccc1F |  |
| 138 | 214 | O=C1CCCC2=C1[C@H](c1ccc(F)c(Cl)c1)C1=C(CCS1(=O)=O)N2 |  |
| 12000 |  | O=C1CCCC2=C1[C@H](c1ccc(F)c(-c3ccccc3)c1)C1=C(CCS1(=O)=O)N2 |  |
| 2820 |  | Cc1cc([C@H]2C3=C(CCCC3=O)NC3=C2S(=O)(=O)CC3)ccc1F |  |
| 1050 |  | CC(=O)c1cc([C@H]2C3=C(CCCC3=O)NC3=C2S(=O)(=O)CC3)ccc1F |  |
| 28.2 | 447 | O=C1CCCC2=C1[C@H](c1ccc(F)c(I)c1)C1=C(CCS1(=O)=O)N2 |  |
| > 10000 |  | O=C1CCCC2=C1[C@H](c1ccc(Br)cc1)C1=C(CCS1(=O)=O)N2 |  |
| 38 | 363 | O=C1CCCC2=C1C(c1ccc(F)c(Br)c1)C1=C(CCCS1(=O)=O)N2 (stereo in doubt; 17(-)) |  |
| 269 | 331 | O=C1CCCC2=C1[C@H](c1ccc(Cl)c(Cl)c1)C1=C(CCS1(=O)=O)N2 |  |
| 468 |  | N#Cc1cc([C@H]2C3=C(CCCC3=O)NC3=C2S(=O)(=O)CC3)ccc1F |  |
| > 10000 |  | O=C1CCCC2=C1[C@H](c1ccc(F)c(-c3cccnc3)c1)C1=C(CCS1(=O)=O)N2 |  |
| > 10000 |  | O=C1CCCC2=C1[C@H](c1ccc(F)c(-c3cccs3)c1)C1=C(CCS1(=O)=O)N2 |  |

Continued, compound first:

| SMILES | EC50 [4] [nM] | EC50 [5] [nM] | other results |
| --- | --- | --- | --- |
| N#Cc1cccc([C@H]2C3=C(CCCC3=O)NC3=C2S(=O)(=O)CC3)c1 | 5890 | 12900 |  |
| Cc1ccc([C@H]2C3=C(CCCC3=O)NC3=C2S(=O)(=O)CC3)cc1Br | 182 | 110 |  |
| CC1(C)CCC(=O)C2=C1NC1=C([C@@H]2c2ccc(F)c(Br)c2)S(=O)(=O)CC1 | > 10000 |  |  |
| O=C1CCCC2=C1[C@H](c1ccc3nonc3c1)C1=C(CCS1(=O)=O)N2 | 214 | 2340 |  |
| N#Cc1ccnc(C2C3=C(CCC3=O)NC3=C2S(=O)(=O)CC3)c1 (configuration not stated) | > 10000 |  |  |
| O=C1CCCC2=C1[C@H](c1ccc(C(F)(F)F)c(Br)c1)C1=C(CCS1(=O)=O)N2 | 219 | 9550 |  |
| CC1(C)CC(=O)C2=C(C1)NC1=C([C@@H]2c2ccc(F)c(Br)c2)S(=O)(=O)CC1 | 17800 |  |  |
| CC1=C(C(=O)O)C(c2ccc(F)c(Br)c2)C2=C(CCS2(=O)=O)N1 (configuration not stated) | 1820 | 8710 |  |
| CCOC(=O)C1=C(C)NC2=C(C1c1ccc(F)c(Br)c1)S(=O)(=O)CC2 (configuration not stated) | 501 |  |  |
| CC1(C)CCC2=C(C1=O)[C@@H](c1ccc(F)c(Br)c1)C1=C(CCS1(=O)=O)N2 | 107 | 977 |  |
| COC(=O)C1=C(C)NC2=C(C1c1ccc(F)c(Br)c1)S(=O)(=O)CC2 (configuration not stated) | 53.7 |  |  |
| O=C1CCCC2=C1[C@H](c1cc(Br)c(F)cc1O)C1=C(CCS1(=O)=O)N2 | 209 | 676 |  |
| N#Cc1cccc(C2C3=C(CCC3=O)NC3=C2S(=O)(=O)CC3)n1 (configuration not stated) | > 10000 |  |  |
| N#Cc1cc(C2C3=C(CCC3=O)NC3=C2S(=O)(=O)CC3)ccn1 (configuration not stated) | 3160 |  |  |
| O=C1CCC2=C1C(c1ccc(F)c(Br)c1)C1=C(CCCCS1(=O)=O)N2 (configuration not stated) | 2240 | 11700 |  |
| O=S1(=O)CCC2=C1C(c1ccc(F)c(Br)c1)C=C(C(F)(F)F)N2 (configuration not stated) | 447 | 2240 |  |
| O=C1CCC2=C1C(c1cncc([N+](=O)[O-])c1)C1=C(CCS1(=O)=O)N2 (configuration not stated) | > 10000 |  |  |
| O=C1CCCC2=C1[C@H](c1cc(Br)ccc1O)C1=C(CCS1(=O)=O)N2 | 575 | 20400 |  |
| CCc1ccc([C@H]2C3=C(CCCC3=O)NC3=C2S(=O)(=O)CC3)cc1[N+](=O)[O-] | 2290 |  |  |
| O=S1(=O)CCCC2=C1C(c1ccc(F)c(Br)c1)C1=C(CCCS1(=O)=O)N2 | 3160 | 11700 |  |
| N#Cc1cccc(C2C3=C(CCCC3=O)NC3=C2C(=O)CCC3)c1 |  | 9770 |  |
